From ChEMBL document CHEMBL3769334, “Interaction of prodigiosin with HSA and β-Lg: Spectroscopic and molecular docking studies” (Bioorg Med Chem, 2016)

What was measured:
Albumin [1] = target: T1, Albumin (Homo sapiens, UniProt P02768); assay: Binding affinity to human serum albumin at 310 K after 10 mins by fluorescence assay; format: ADME; conditions: isolated protein
In short: (§1)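 HSA at 0.4 µM in 20 mM Tris pH 7.4, titrated with prodigiosin at 0–3.2 µM from a methanol stock. Samples equilibrated 10 min after each addition. Excitation 295 nm, emission 310–600 nm, intensity read at the emission maximum. Run at 290, 300 and 310 K. Kb and n from log[(F0−F)/F] versus log[Q].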

Beta-lactoglobulin [2] = target: T2, Beta-lactoglobulin (Bos taurus, UniProt P02754); assay: Binding affinity to bovine beta-lactoglobulin assessed as association constant at pH 5.5 after 30 mins by fluorescence assay; format: ADME; conditions: cattle, pH 5.5, 0.5 h
T2 sequence (P02754 whole entry): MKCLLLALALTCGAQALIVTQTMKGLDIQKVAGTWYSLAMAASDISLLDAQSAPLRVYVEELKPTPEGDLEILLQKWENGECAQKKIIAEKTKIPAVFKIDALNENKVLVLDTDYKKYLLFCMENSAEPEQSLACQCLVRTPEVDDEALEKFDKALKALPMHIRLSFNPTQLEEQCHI
In short: (§2)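 β-Lg solutions at pH 3.0, 5.5 and 7.4, incubated 30 min at 25 °C before prodigiosin was added. Intrinsic fluorescence excited at 295 nm, emission monitored at 310–600 nm.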

Albumin [3] = target: T1, Albumin; assay: Binding affinity to human serum albumin at 300 K after 10 mins by fluorescence assay; format: ADME; conditions: isolated protein; in short: as §1
Albumin [4] = target: T1, Albumin; assay: Binding affinity to human serum albumin assessed as bimolecular quenching rate constant at 310 K after 10 mins by fluorescence assay; format: ADME; conditions: isolated protein; in short: as §1
[5] = target: Beta-lactoglobulin (Bos taurus) (UniProt P02754); assay: Binding affinity to bovine beta-lactoglobulin assessed as quenching of protein-compound complex at protein/compound molar ratio of 7 at 300 K after 10 mins by fluorescence assay; conditions: isolated protein
[6] = target: Beta-lactoglobulin (Bos taurus) (UniProt P02754); assay: Binding affinity to bovine beta-lactoglobulin assessed as quenching of protein-compound complex at protein/compound molar ratio of 4 at 310 K after 10 mins by fluorescence assay; conditions: isolated protein
Beta-lactoglobulin [7] = target: T2, Beta-lactoglobulin; assay: Binding affinity to bovine beta-lactoglobulin assessed as bimolecular quenching rate constant at 310 K after 10 mins by fluorescence assay; format: ADME; conditions: cattle
In short: (§3)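 Intrinsic Trp fluorescence of β-Lg at 1 µM in Tris-HCl pH 7.4, titrated with prodigiosin added from a methanol stock. Samples equilibrated 10 min after each addition. Excitation 295 nm, emission 310–600 nm, intensity read at the emission maximum. Run at 290, 300 and 310 K with a water-bath thermostat. Binding parameters taken from quenching data.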

Albumin [8] = target: T1, Albumin; assay: Binding affinity to human serum albumin assessed as quenching of protein-compound complex at protein/compound molar ratio of 5 at 290 K after 10 mins by fluorescence assay; format: ADME; conditions: isolated protein; in short: as §1
Beta-lactoglobulin [9] = target: T2, Beta-lactoglobulin; assay: Binding affinity to bovine beta-lactoglobulin at 290 K after 10 mins by fluorescence assay; format: ADME; conditions: cattle; in short: as §3
Albumin [10] = target: T1, Albumin; assay: Binding affinity to human serum albumin assessed as bimolecular quenching rate constant at 300 K after 10 mins by fluorescence assay; format: ADME; conditions: isolated protein; in short: as §1
Albumin [11] = target: T1, Albumin; assay: Displacement of warfarin from human serum albumin at 0.4 to 3.2 uM after 30 mins by fluorescence assay; conditions: 0.5 h
In short: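 HSA and warfarin at equal (1:1) concentrations, preincubated 30 min. Prodigiosin added at 0.4–3 µM. Fluorescence excited at 295 nm and recorded at 310–600 nm, with and without prodigiosin.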

Beta-lactoglobulin [12] = target: T2, Beta-lactoglobulin; assay: Binding affinity to bovine beta-lactoglobulin assessed as Stern-Volmer quenching constant at 300 K after 10 mins by fluorescence assay; format: ADME; conditions: cattle; in short: as §3
Beta-lactoglobulin [13] = target: T2, Beta-lactoglobulin; assay: Binding affinity to bovine beta-lactoglobulin assessed as bimolecular quenching rate constant at 300 K after 10 mins by fluorescence assay; format: ADME; conditions: cattle; in short: as §3
Beta-lactoglobulin [14] = target: T2, Beta-lactoglobulin; assay: Binding affinity to bovine beta-lactoglobulin assessed as Stern-Volmer quenching constant at 310 K after 10 mins by fluorescence assay; format: ADME; conditions: cattle; in short: as §3
Albumin [15] = target: T1, Albumin; assay: Binding affinity to human serum albumin at 290 K after 10 mins by fluorescence assay; format: ADME; conditions: isolated protein; in short: as §1
Albumin [16] = target: T1, Albumin; assay: Binding affinity to human serum albumin assessed as Stern-Volmer quenching constant at 290 K after 10 mins by fluorescence assay; format: ADME; conditions: isolated protein; in short: as §1
Beta-lactoglobulin [17] = target: T2, Beta-lactoglobulin; assay: Binding affinity to bovine beta-lactoglobulin assessed as bimolecular quenching rate constant at 290 K after 10 mins by fluorescence assay; format: ADME; conditions: cattle; in short: as §3
Albumin [18] = target: T1, Albumin; assay: Binding affinity to human serum albumin assessed as quenching of protein-compound complex at protein/compound molar ratio of 7 at 300 to 310 K after 10 mins by fluorescence assay; format: ADME; conditions: isolated protein; in short: as §1
Beta-lactoglobulin [19] = target: T2, Beta-lactoglobulin; assay: Binding affinity to bovine beta-lactoglobulin at 310 K after 10 mins by fluorescence assay; format: ADME; conditions: cattle; in short: as §3
Albumin [20] = target: T1, Albumin; assay: Binding affinity to human serum albumin assessed as bimolecular quenching rate constant at 290 K after 10 mins by fluorescence assay; format: ADME; conditions: isolated protein; in short: as §1
Albumin [21] = target: T1, Albumin; assay: Binding affinity to human serum albumin assessed as Stern-Volmer quenching constant at 300 K after 10 mins by fluorescence assay; format: ADME; conditions: isolated protein; in short: as §1
Beta-lactoglobulin [22] = target: T2, Beta-lactoglobulin; assay: Binding affinity to bovine beta-lactoglobulin assessed as Stern-Volmer quenching constant at 290 K after 10 mins by fluorescence assay; format: ADME; conditions: cattle; in short: as §3
Beta-lactoglobulin [23] = target: T2, Beta-lactoglobulin; assay: Binding affinity to bovine beta-lactoglobulin assessed as association constant at pH 3 after 30 mins by fluorescence assay; format: ADME; conditions: cattle, pH 3, 0.5 h; in short: as §2
Beta-lactoglobulin [24] = target: T2, Beta-lactoglobulin; assay: Binding affinity to bovine beta-lactoglobulin assessed as association constant at pH 7.4 after 30 mins by fluorescence assay; format: ADME; conditions: cattle, pH 7.4, 0.5 h; in short: as §2
[25] = target: Beta-lactoglobulin (Bos taurus) (UniProt P02754); assay: Binding affinity to bovine beta-lactoglobulin assessed as quenching of protein-compound complex at protein/compound molar ratio of 7 at 290 K after 10 mins by fluorescence assay; conditions: isolated protein
Albumin [26] = target: T1, Albumin; assay: Binding affinity to human serum albumin assessed as Stern-Volmer quenching constant at 310 K after 10 mins by fluorescence assay; format: ADME; conditions: isolated protein; in short: as §1
Beta-lactoglobulin [27] = target: T2, Beta-lactoglobulin; assay: Binding affinity to bovine beta-lactoglobulin at 300 K after 10 mins by fluorescence assay; format: ADME; conditions: cattle; in short: as §3

T1 sequence (P02768 whole entry): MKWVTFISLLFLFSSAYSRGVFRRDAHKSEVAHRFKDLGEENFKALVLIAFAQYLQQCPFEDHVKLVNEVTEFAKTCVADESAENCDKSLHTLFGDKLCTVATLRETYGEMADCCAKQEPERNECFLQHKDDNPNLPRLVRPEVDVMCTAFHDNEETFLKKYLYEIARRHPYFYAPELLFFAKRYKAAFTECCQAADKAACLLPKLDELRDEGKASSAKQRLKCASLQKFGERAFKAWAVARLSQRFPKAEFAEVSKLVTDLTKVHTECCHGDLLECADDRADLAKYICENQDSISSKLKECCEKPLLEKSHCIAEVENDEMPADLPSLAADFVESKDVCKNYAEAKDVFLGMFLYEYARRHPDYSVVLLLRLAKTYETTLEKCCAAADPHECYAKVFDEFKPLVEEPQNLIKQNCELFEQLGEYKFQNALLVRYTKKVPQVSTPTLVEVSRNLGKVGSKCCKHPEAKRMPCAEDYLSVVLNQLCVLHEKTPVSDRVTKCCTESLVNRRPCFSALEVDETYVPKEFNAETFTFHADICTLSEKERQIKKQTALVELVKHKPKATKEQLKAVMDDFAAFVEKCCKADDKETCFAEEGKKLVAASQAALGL

With CCCCCC1=C/C(=C\c2[nH]c(-c3ccc[nH]3)cc2OC)N=C1C the Activity (Albumin [1]) was “Dose-dependent effect”, the Kb (Albumin [1]) was 34000 M⁻¹ and the Ka (Beta-lactoglobulin [2]) was 1548 M⁻¹. The Activity (Albumin [3]) was “Dose-dependent effect”, the Kb (Albumin [3]) was 44100 M⁻¹ and the Kq (Albumin [4]) was 4.043 ×10¹² /M/s. The Activity [5] was 82%, the Activity [6] was 90% and the Kq (Beta-lactoglobulin [7]) was 8.28 ×10¹² /M/s. The Activity (Albumin [8]) was 80%, the Kb (Beta-lactoglobulin [9]) was 12500 M⁻¹ and the Kq (Albumin [10]) was 6.891 ×10¹² /M/s. For the same molecule, the Activity (Albumin [11]) was “Active”, the KSV (Beta-lactoglobulin [12]) was 7.28 ×10⁴ /M and the Kq (Beta-lactoglobulin [13]) was 5.69 ×10¹² /M/s. The KSV (Beta-lactoglobulin [14]) was 10.6 ×10⁴ /M, the Activity (Albumin [15]) was “Dose-dependent effect” and the Kb (Albumin [15]) was 48400 M⁻¹. For the same molecule, the KSV (Albumin [16]) was 8.14 ×10⁴ /M, the Kq (Beta-lactoglobulin [17]) was 3.92 ×10¹² /M/s and the Activity (Albumin [18]) was 85%. It also gave a Kb (Beta-lactoglobulin [19]) of 53700 M⁻¹, a Kq (Albumin [20]) of 8.14 ×10¹² /M/s and a KSV (Albumin [21]) of 6.891 ×10⁴ /M. The KSV (Beta-lactoglobulin [22]) was 5.02 ×10⁴ /M, the Ka (Beta-lactoglobulin [23]) was 184 M⁻¹ and the Ka (Beta-lactoglobulin [24]) was 1.99 ×10⁴ /M. The Activity [25] was 78%, the KSV (Albumin [26]) was 4.043 ×10⁴ /M and the Kb (Beta-lactoglobulin [27]) was 19900 M⁻¹.
